Measured values of several laboratories.
Protocols differ between the studies behind these lines.

c1ccc(-c2nc(N3CCc4cccnc4C3)c3ccccc3n2)nc1
microsomal CLint (metabolic stability; mouse, liver microsomes): 520 µL/min/mg

Cc1ccc(-c2nc3ccccc3o2)cc1NC(=O)c1cc([N+](=O)[O-])c(N2CCNCC2)cc1Cl
scaled CLint (metabolic stability; CD-1 mouse, liver microsomes; 1 µM, 1 h, pH 7.4): 12 mL/min/kg

C#Cc1cccc(Nc2ncnc3cc(OCCOC)c(OCCOC)cc23)c1
Vd/F (male Sprague-Dawley rat, plasma; oral, 12 mg/kg, single dose): 4.3 L/kg

O=C(CCCCCCC(=O)Nc1ccccc1)NO
Cmax (cat, serum; oral, 250 mg/m², single dose): 39 ng/mL

O=C(O)C1CCN(c2nc(-c3ccccn3)nc3ccccc23)C1 (stereo not shown)
microsomal CLint (metabolic stability; mouse, liver microsomes): < 1 µL/min/mg

Oc1c(Br)cc(Cl)c2cccnc12
Vd/F (Sprague-Dawley rat, plasma; subcutaneous, 10 mg/kg): 15.1 L/kg

c1ccc(-c2nc(NCc3nc4ccccc4o3)c3ccccc3n2)nc1
microsomal CLint (metabolic stability; mouse, liver microsomes): 119 µL/min/mg

Cc1cc(Cl)c(Cl)cc1NC(=O)c1ccc(N2CCNCC2)nc1
scaled CLint (metabolic stability; CD-1 mouse, liver microsomes; 1 µM, 1 h, pH 7.4): 47 mL/min/kg

CNCc1cc(-c2ccccc2F)n(S(=O)(=O)c2cccnc2)c1
Vd/F (Sprague-Dawley rat, plasma; oral, 10 mg/kg): 32.2 L/kg

CC(=O)Nc1nnc(N2CCN([C@@H](C)c3ccc4c(c3)OCO4)CC2)s1
fraction unbound (monkey, plasma; 1 µM): 0.068
